Results reported in ChEMBL document CHEMBL1157718, “Characterization of non-lipid autotaxin inhibitors” (Bioorg Med Chem, 2010).
The source made the active and inactive calls.

How the values were obtained:
Autotaxin [1] = biological target: T1, Autotaxin (Homo sapiens, UniProt Q13822); assay: Noncompetitive inhibition of autotaxin-mediated pNP-TMP hydrolysis by Michaelis-Menten analysis for enzyme-substrate complex
Procedure, shortened: (§1)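 ATX from ~10-fold concentrated serum-free conditioned medium of MDA-MB-435 cells, used without further manipulation. […] Absorbance at 405 nm read every 2 min gave initial rates. Km came from zero-inhibitor data. Ki (free enzyme) and K'i (enzyme–substrate complex) were fitted by non-linear models, and the mechanism was assigned by the lowest average percent residuals.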

[2] = biological target: T2, Glycerophosphocholine cholinephosphodiesterase ENPP6 (Homo sapiens) (UniProt Q6UWR7); assay: Inhibition of NPP6 expressed in human HEK293 cells at 10 uM; assay type: cell-based
T2 sequence (whole entry): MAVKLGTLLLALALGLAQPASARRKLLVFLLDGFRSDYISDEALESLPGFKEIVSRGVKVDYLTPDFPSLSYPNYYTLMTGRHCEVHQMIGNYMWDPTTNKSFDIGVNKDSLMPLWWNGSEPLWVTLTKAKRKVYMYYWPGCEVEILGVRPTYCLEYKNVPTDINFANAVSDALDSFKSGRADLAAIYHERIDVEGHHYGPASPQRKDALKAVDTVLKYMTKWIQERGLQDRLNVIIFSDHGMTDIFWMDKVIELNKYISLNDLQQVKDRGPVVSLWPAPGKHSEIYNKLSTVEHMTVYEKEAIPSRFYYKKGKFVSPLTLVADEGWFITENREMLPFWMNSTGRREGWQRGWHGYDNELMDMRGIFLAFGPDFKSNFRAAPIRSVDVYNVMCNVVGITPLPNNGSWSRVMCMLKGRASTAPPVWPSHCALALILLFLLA
Procedure, shortened: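 Enzyme was soluble NPP6 in unconcentrated serum-free conditioned medium from transiently transfected HEK293 cells (48 h), making up one-third of the assay volume. Substrate was pNPPC at […] in 100 mM Tris-HCl pH 9.0, 500 mM NaCl, 0.05% Triton X-100, with inhibitor at 10 µM. A405 was read every 2 min and reported at 1 h, blank-subtracted and normalized to vehicle. Mean ± SD of ≥3 wells.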

Autotaxin [3] = biological target: T1, Autotaxin; assay: Noncompetitive inhibition of autotaxin-mediated pNP-TMP hydrolysis by Michaelis-Menten analysis; procedure, shortened: as §1
Autotaxin [4] = biological target: T1, Autotaxin; assay: Competitive-type inhibition of autotaxin-mediated FS3 hydrolysis by Michaelis-Menten analysis
Procedure, shortened: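 ATX from ~10-fold concentrated serum-free conditioned medium of MDA-MB-435 cells. […] Buffer was 50 mM Tris pH 8.0 with salts and 30 µM charcoal-stripped BSA, 37 °C, fluorescence read every 2 min at ex 485/em 528. Initial rates were fitted to inhibition models, and the mechanism was assigned by lowest average percent residuals.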

Autotaxin [5] = biological target: T1, Autotaxin
[6] = biological target: T3, Ectonucleotide pyrophosphatase/phosphodiesterase family member 7 (Homo sapiens) (UniProt Q6UWV6); assay: Inhibition of NPP7 expressed in human HEK293 cells at 10 uM; assay type: cell-based
T3 sequence (whole entry): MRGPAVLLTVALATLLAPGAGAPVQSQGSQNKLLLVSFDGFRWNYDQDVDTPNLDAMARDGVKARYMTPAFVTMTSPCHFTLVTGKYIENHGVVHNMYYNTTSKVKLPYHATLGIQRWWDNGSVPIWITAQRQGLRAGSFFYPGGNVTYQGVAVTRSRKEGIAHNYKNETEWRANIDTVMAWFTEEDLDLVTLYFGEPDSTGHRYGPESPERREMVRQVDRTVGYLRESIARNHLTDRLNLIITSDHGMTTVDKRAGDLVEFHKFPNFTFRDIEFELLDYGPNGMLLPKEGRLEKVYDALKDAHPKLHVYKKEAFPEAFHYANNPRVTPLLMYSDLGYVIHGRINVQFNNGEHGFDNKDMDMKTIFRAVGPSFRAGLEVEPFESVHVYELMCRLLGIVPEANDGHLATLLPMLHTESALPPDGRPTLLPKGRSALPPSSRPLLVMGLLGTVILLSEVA
Procedure, shortened: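 Enzyme was soluble NPP7 in concentrated (10 kDa cutoff) serum-free conditioned medium from transiently transfected HEK293 cells, making up one-third of the assay volume. Substrate was pNPPC at […] in 50 mM Tris-HCl pH 8.5, 150 mM NaCl, 10 mM taurocholic acid, no EDTA, with inhibitor at 10 µM. A405 was read every 2 min and reported at 1 h, normalized to vehicle after blank subtraction. Mean ± SD of ≥3 wells.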

Autotaxin [7] = biological target: T1, Autotaxin; remark: listed apart in the source
Autotaxin [8] = biological target: T1, Autotaxin; remark: listed apart in the source
Autotaxin [9] = biological target: T1, Autotaxin; remark: listed apart in the source

Compound | Ki (Autotaxin [1]) [µM] | inhibition [2] | Ki (Autotaxin [3]) [µM] | Ki (Autotaxin [4]) [µM] | IC50 (Autotaxin [5]) [µM] | inhibition [6] | IC50 (Autotaxin [7]) [µM] | Ki (Autotaxin [8]) [µM] | Ki (Autotaxin [9]) [µM]
O=C(O)c1ccc(Oc2ccc(C(=O)c3ccc4c(c3)C(=O)N(c3cccc5ccccc35)C4=O)cc2)cc1 |  | inactive |  |  | 6.8 | inactive | 6.8 | 5.8 | 32.3
O=C(O)c1cccc(NC(=O)c2ccc3c(c2)C(=O)N(c2ccc(/N=N/c4ccccc4)cc2)C3=O)c1 |  | inactive |  |  |  | inactive | 12.8 | 15.1 | 40.3
O=C(O)c1ccc(CN2C(=O)c3ccc(C(=O)c4ccc5c(c4)C(=O)N(Cc4ccc(C(=O)O)cc4)C5=O)cc3C2=O)cc1 |  | inactive |  | 5 |  | inactive | 12.8 |  | 

Continued, values first:

Ki (Autotaxin [1]) [µM] | inhibition [2] | Ki (Autotaxin [3]) [µM] | Ki (Autotaxin [4]) [µM] | IC50 (Autotaxin [5]) [µM] | inhibition [6] | IC50 (Autotaxin [7]) [µM] | Ki (Autotaxin [8]) [µM] | Ki (Autotaxin [9]) [µM] | Compound
6.5 | inactive | 6.5 | 1.9 | 1.2 | inactive |  |  |  | CCn1cc(C(=O)O)c(=O)c2cnc(N3CCN(C(=S)Nc4cc(Cl)cc(Cl)c4)CC3)nc21
 | inactive |  |  |  | inactive |  |  |  | CCn1cc(C(=O)O)c(=O)c2cnc(N3CCN(C(=S)NC(=O)C4c5ccccc5Oc5ccccc54)CC3)nc21
 | inactive |  |  |  | inactive |  |  |  | CCn1c(SCC(=O)Nc2ccc(C(=O)O)cc2)nc2nc3c(cc2c1=O)CCCC3
